What was measured:
[1] = biological target: T1, B1 bradykinin receptor (Homo sapiens, UniProt P46663); test: Displacement of [3H]desArg from human B1 in human WI 38 cells; format: cell-based
T1 sequence (P46663 whole entry): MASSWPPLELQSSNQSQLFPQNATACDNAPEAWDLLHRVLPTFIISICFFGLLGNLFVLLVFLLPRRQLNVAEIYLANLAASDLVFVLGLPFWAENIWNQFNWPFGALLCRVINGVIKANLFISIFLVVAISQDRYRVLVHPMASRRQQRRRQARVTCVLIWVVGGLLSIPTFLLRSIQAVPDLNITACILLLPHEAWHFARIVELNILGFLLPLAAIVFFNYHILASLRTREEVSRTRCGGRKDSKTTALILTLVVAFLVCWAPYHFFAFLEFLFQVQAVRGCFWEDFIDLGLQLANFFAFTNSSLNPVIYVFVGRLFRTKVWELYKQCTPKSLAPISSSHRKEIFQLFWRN
Procedure, shortened: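 WI-38 fibroblasts, 50,000/well, grown overnight and primed with IL-1b 100 units/mL for 3 h to induce B1. Binding used ~1 nM [3H]-desArg10kallidin in HEPES/HBSS pH 7.4 with phenanthroline and bacitracin, 1 h at 4 °C, 0.5% final DMSO. Nonspecific binding was defined with 3 µM desArg10kallidin. Cells washed, SDS-solubilized and scintillation counted; logistic fit gave IC50, converted to Ki, ≥3 determinations.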

[2] = biological target: T1, B1 bradykinin receptor; test: Antagonist activity at human cloned B1 receptor expressed in african green monkey COS7 cells by calcium mobilization assay; format: functional, cell-based, COS-7
Procedure, shortened: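 Cos-7 cells (DMEM, 10% FBS, 37 °C, 6% CO2) transiently electroporated with 16 µg human B1 cDNA plus 50 µg aequorin cDNA, plated 12,000 cells/well and used 2–3 days later. Compounds serially diluted from 2 mM DMSO stocks in half-log steps, six concentrations in triplicate. Coelenterazine-loaded cells received compounds in HEPES assay buffer. Read-out was aequorin calcium luminescence, with desArg10HOE140 standards for basal and partial inhibition. Ki reported.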

Structure (SMILES)	Ki [1] [nM]	Ki [2] [nM]
CNC(=O)CN(CCOc1ccc2c(c1)CCC2)S(=O)(=O)c1ccc(Cl)cc1Cl	2200	–
COc1cc(CN(CC(=O)NCc2ccccc2Cl)S(=O)(=O)c2ccc(CN3CCOCC3)cc2)ccc1OCC(C)C	149	463
COc1cc(CN(CC(=O)NCc2ccccc2Cl)S(=O)(=O)c2ccc(CN3CCCCC3)cc2)ccc1OCC(C)C	34	267
COc1cc(CN(CC(=O)NCc2ccccc2Cl)S(=O)(=O)c2ccc(CN3CCN(C)CC3)cc2)ccc1OCC(C)C	11	37
COCCCNC(=O)CN(CCOc1ccc2c(c1)CCC2)S(=O)(=O)c1ccc(Cl)cc1Cl	1210	–
CC(C)COc1ccc(CN(CC(=O)NCc2ccccc2Cl)S(=O)(=O)c2ccc(CN3CCN(C)CC3)cc2)cc1	113	–
COc1cc(CN(CC(=O)NCc2ccccc2Cl)S(=O)(=O)c2ccc(CN(C)C)cc2)ccc1OCC(C)C	93	497
CC(C)COc1ccc(CN(CC(=O)NCc2ccccc2Cl)S(=O)(=O)c2ccc(CN3CCN(C)CC3)cc2)cc1Cl	21	188

Results, then the compound that gave them:

Ki [1] [nM]	Ki [2] [nM]	Structure (SMILES)
13000	–	O=C(O)CCNC(=O)CN(CCOc1ccccc1)S(=O)(=O)c1ccc(Cl)cc1Cl
210	–	COc1ccccc1CCNC(=O)CN(CCOc1ccc2c(c1)OCO2)S(=O)(=O)c1ccc(Cl)cc1Cl
410	–	O=C(O)CCNC(=O)CN(CCOc1ccc2c(c1)CCC2)S(=O)(=O)c1ccc(Cl)cc1Cl
1570	–	O=C(O)CCNC(=O)CN(CCOc1ccc2c(c1)OCO2)S(=O)(=O)c1ccc(Cl)cc1Cl
1090	–	O=C(O)CCNC(=O)CN(CCOc1cccc(Cl)c1)S(=O)(=O)c1ccc(Cl)cc1Cl

Source: ChEMBL document CHEMBL1139266, “Sulfonamido-aryl ethers as bradykinin B1 receptor antagonists” (Bioorg Med Chem Lett, 2009)
